According to paper PMC6482285 (Chembiochem : a European journal of chemical biology, 2014):
Values joined by “and” are separate entries in the source; they are usually repeats but may differ in a detail not shown here. Equal entries are not always repeated. Values belong to the compound of their own block, whether it stands above or below them.

Assays:
Assay type in all cases: biochemical
eEF-2K [1] = target: T1, eEF-2K (Homo sapiens, UniProt O00418); experiment: ADP binding to eEF-2K
eEF-2K Y236F = eEF-2K Y236F (Homo sapiens, UniProt O00418, Y236F); experiment: kinase dose response and recovery assays with the Y236F mutant
eEF-2K C146A = eEF-2K C146A (Homo sapiens, UniProt O00418, C146A); experiment: kinase dose response and recovery assays with the C146A mutant
eEF-2K C146S = eEF-2K C146S (Homo sapiens, UniProt O00418, C146S); experiment: kinase dose response and recovery assays with the C146S mutant
eEF-2K [2] = target: T1, eEF-2K; experiment: time dependent inhibition
In short: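 eEF-2K (100 nM) incubated with test compound (0–500 μM) for 0–120 min in 25 mM HEPES pH 7.5, BSA, DTT, 5% DMSO. ADP protection used 0/250 μM compound ± 4 mM ADP; glutathione used 2.5 mM for 1 h. Diluted 50-fold into 30 °C assay buffer (150 μM CaCl2, 1 μM calmodulin, 50 μM peptide), started with 100 μM [γ-32P]ATP, read by P81 counting. E•I* formation fitted exponentially or globally for Kd, k2.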

eEF-2K [3] = target: T1, eEF-2K; experiment: recovery experiments after 50-fold dilution, loss of E•I*
eEF-2K [4] = target: T1, eEF-2K; experiment: eEF-2K kinase assay, dose response; conditions: 100 μM ATP
[5] = 1 mM, 1 hour incubation, rapidly diluted

Ki (eEF-2K [1]): ~1 mM
SMILES: Nc1ncnc2c1ncn2[C@@H]1O[C@H](COP(=O)(O)OP(=O)(O)O)[C@@H](O)[C@H]1O [ADP]

IC50 (eEF-2K Y236F): 105 µM
recovery of enzyme activity after dilution (eEF-2K Y236F; [5]): slow recovery of activity
IC50 (eEF-2K C146A): 890 µM
time-dependence of inhibition (eEF-2K C146A): no time-dependence
IC50 (eEF-2K C146S): 655 µM
time-dependence of inhibition (eEF-2K C146S): no time-dependence
Kd (eEF-2K [2]): 140 µM
kobs for the formation of the E•I* complex (eEF-2K [2]; DFTD 250 μM in the absence of ADP): 0.0015 ± 0.0003 s⁻¹
kobs for the formation of the E•I* complex (eEF-2K [2]; DFTD 250 μM in the presence of ADP (4 mM)): 0.0002 ± 0.00003 s⁻¹
effect of glutathione on the inactivation or the reversibility rate (eEF-2K [2]; DFTD 250 μM pre-incubated with 2.5 mM glutathione for 1 hour): no significant effect
enzyme covalently bound at saturation (eEF-2K [2]; at saturation): approximately 75%
slow equilibrium on the enzyme (=k2/k-2) (eEF-2K [2]; global fit of Figures 2B and 2C): 2.8
k2 (inactivation step) (eEF-2K [2]; global fit of time-dependent and recovery experiments, KinTek Global Explorer): 0.0017 s⁻¹
k-2 (disappearance of E•I*) (eEF-2K [3]; 250 μM, 1 hour incubation, 50-fold dilution, first order fit): 0.0006 s⁻¹
recovery of enzyme activity after dilution (eEF-2K [3]; wild type, 1 mM, 1 hour incubation, rapidly diluted): slow recovery of activity
IC50 (eEF-2K [4]; apparent IC50, 10 minute incubation): 110 µM
SMILES: N#CC1=C(N)SC(N)=C(C#N)C1c1ccccc1F [DFTD, 2,6-diamino-4-(2-fluorophenyl)-4H-thiopyran-3,5-dicarbonitrile]
recovery of enzyme activity after dilution (eEF-2K C146A; [5]): maximal activity was attained immediately
recovery of enzyme activity after dilution (eEF-2K C146S; [5]): maximal activity was attained immediately

kobs for the formation of E•I* complex (eEF-2K [2]; MDP 500 μM): 0.0031 ± 0.0002 s⁻¹
kobs for the loss of the E•I* complex (recovery of activity) (eEF-2K [3]; MDP 500 μM, 60 min, diluted 50-fold): 0.00056 s⁻¹ and 0.00056 ± 0.00003 s⁻¹
h (hill coefficient) (eEF-2K [4]; 60 minutes preincubation): 0.93 ± 0.01
SMILES: COc1cccc(C2C(C#N)C(=O)NC(=O)C2C#N)c1 (stereo not shown) [MDP, 4-(3-methoxyphenyl)-2,6-dioxo-3,5-piperidinedicarbonitrile]
